Converted amounts (≈) assume the structure as drawn.
Legend:
[1] = system: HeLa; experiment: Cytotoxicity against human HeLa cells after 48 hrs by MTT assay; type: functional, cell-based
Procedure, shortened: (§1)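 Cells in medium with 10% FBS, 5% CO₂, 37 °C, seeded from a 1 × 10⁵ cells/mL suspension. Test solutions from DMSO stocks (final <1% DMSO) added after 24 h. Exposure 48 h, then MTT 2.5 mg/mL for 2 h, formazan dissolved in DMSO, read at 490 nm. IC₅₀ is 50% OD reduction versus untreated, from dose-response curves. Mean of three independent determinations.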

[2] = Cytotoxicity against […] after 48 hrs by MTT assay; type: functional, cell-based; details: Mus musculus, Ehrlich; procedure, shortened: as §1
[3] = system: MCF7; experiment: Cytotoxicity against human MCF7 cells after 48 hrs by MTT assay; type: functional, cell-based; details: MCF7, 48 h; procedure, shortened: as §1
[4] = Anticancer activity against […] xenografted in Swiss albino mouse liquid tumor model assessed as increase in host lifespan at 5 mg/kg, ip qd for 9 days measured after 14 days; type: functional, Ehrlich; details: route intraperitoneal
[5] = system: Mus musculus; experiment: Toxicity in human EAC cells xenografted Swiss albino mouse liquid tumor model assessed as change hemoglobin level at 5 mg/kg, ip qd for 9 days (reference value: 5.75 +/- 0.655 mg); type: organism-based, Ehrlich; parameters: dose 5 mg/kg, route intraperitoneal; details: in vivo, 216 h
[6] = system: Mus musculus; experiment: Toxicity in human EAC cells xenografted Swiss albino mouse liquid tumor model assessed as change in lymphocyte cell count at 5 mg/kg, ip qd for 9 days (reference value: 23 +/- 0.567 %); type: organism-based, Ehrlich; parameters: dose 5 mg/kg, route intraperitoneal; details: in vivo, 216 h
[7] = Antitumor activity against […] xenografted in Swiss albino mouse liquid tumor model assessed as change in body weight at 10 mg/kg, ip qd for 9 days measured after 14 days (reference value: 12.2 +/- 0.75 g); type: functional, Ehrlich; details: route intraperitoneal
Procedure, shortened: (§2)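 EAC cells (0.2 mL of 2 × 10⁶ cells/mouse) injected ip on day 0. Daily ip dosing began 24 h later. Ten mice per group. Tumor volume, packed cell volume and viable tumor cell count read by Trypan blue method, alongside body weight. Values are mean ± SEM versus tumor control. Cisplatin 5 mg/kg served as the positive control.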

[8] = Antitumor activity against […] xenografted in Swiss albino mouse liquid tumor model assessed as change in body weight at 5 mg/kg, ip qd for 9 days measured after 14 days (reference value: 12.2 +/- 0.75 g); type: functional, Ehrlich; details: route intraperitoneal; procedure, shortened: as §2
[9] = system: Mus musculus; experiment: Toxicity in […] xenografted Swiss albino mouse liquid tumor model assessed as change WBC cell count at 10 mg/kg, ip qd for 9 days (reference value: 20.6 +/- 0.545 10^3/mm3); type: organism-based, Ehrlich; parameters: dose 10 mg/kg, route intraperitoneal; details: in vivo, 216 h
[10] = system: Mus musculus; experiment: Toxicity in […] xenografted Swiss albino mouse liquid tumor model assessed as change WBC cell count at 5 mg/kg, ip qd for 9 days (reference value: 20.6 +/- 0.545 10^3/mm3); type: organism-based, Ehrlich; parameters: dose 5 mg/kg, route intraperitoneal; details: in vivo, 216 h
[11] = Anticancer activity against […] xenografted in Swiss albino mouse liquid tumor model assessed as tumor volume at 10 mg/kg, ip qd for 9 days measured after 14 days (reference value: 12.1 +/- 0.89 mL); type: functional, Ehrlich; details: route intraperitoneal; procedure, shortened: as §2
[12] = system: Mus musculus; experiment: Toxicity in […] xenografted Swiss albino mouse liquid tumor model assessed as change in monocytes cell count at 5 mg/kg, ip qd for 9 days (reference value: 2.4 +/- 0.12 %); type: organism-based, Ehrlich; parameters: dose 5 mg/kg, route intraperitoneal; details: in vivo, 216 h
[13] = system: Mus musculus; experiment: Toxicity in human EAC cells xenografted Swiss albino mouse liquid tumor model assessed as change in neutrophil cell count at 10 mg/kg, ip qd for 9 days (reference value: 73 +/- 1.25 %); type: organism-based, Ehrlich; parameters: dose 10 mg/kg, route intraperitoneal; details: in vivo, 216 h
[14] = system: Mus musculus; experiment: Toxicity in human EAC cells xenografted Swiss albino mouse liquid tumor model assessed as change in monocytes cell count at 10 mg/kg, ip qd for 9 days (reference value: 2.4 +/- 0.12 %); type: organism-based, Ehrlich; parameters: dose 10 mg/kg, route intraperitoneal; details: in vivo, 216 h
[15] = Anticancer activity against […] xenografted in Swiss albino mouse liquid tumor model assessed as tumor volume at 5 mg/kg, ip qd for 9 days measured after 14 days (reference value: 12.1 +/- 0.89 mL); type: functional, Ehrlich; details: route intraperitoneal; procedure, shortened: as §2
[16] = system: Mus musculus; experiment: Toxicity in […] xenografted Swiss albino mouse liquid tumor model assessed as change hemoglobin level at 10 mg/kg, ip qd for 9 days (reference value: 5.75 +/- 0.655 mg); type: organism-based, Ehrlich; parameters: dose 10 mg/kg, route intraperitoneal; details: in vivo, 216 h
[17] = system: Mus musculus; experiment: Toxicity in human EAC cells xenografted Swiss albino mouse liquid tumor model assessed as change in RBC cell count at 10 mg/kg, ip qd for 9 days (reference value: 2.74 +/- 0.081 million/mm3); type: organism-based, Ehrlich; parameters: dose 10 mg/kg, route intraperitoneal; details: in vivo, 216 h
[18] = system: Mus musculus; experiment: Toxicity in human EAC cells xenografted Swiss albino mouse liquid tumor model assessed as change in RBC cell count at 5 mg/kg, ip qd for 9 days (reference value: 2.74 +/- 0.081 million/mm3); type: organism-based, Ehrlich; parameters: dose 5 mg/kg, route intraperitoneal; details: in vivo, 216 h
[19] = Anticancer activity against […] xenografted in Swiss albino mouse liquid tumor model assessed as viable tumor cells per 10^7 cells at 5 mg/kg, ip qd for 9 days measured after 14 days by trypan blue staining (reference value: 6.39 +/- 0.51 10^7/mL); type: functional, Ehrlich; details: route intraperitoneal; procedure, shortened: as §2
[20] = Anticancer activity against […] xenografted in Swiss albino mouse liquid tumor model assessed as packed cell volume at 10 mg/kg, ip qd for 9 days measured after 14 days by trypan blue staining (reference value: 2.75 +/- 0.49 mm); type: functional, Ehrlich; details: route intraperitoneal; procedure, shortened: as §2
[21] = Anticancer activity against […] xenografted in Swiss albino mouse liquid tumor model assessed as host survival at 10 mg/kg, ip qd for 9 days (reference value: 13.7 +/- 0.03 days); type: functional, Ehrlich; details: route intraperitoneal
[22] = Anticancer activity against […] xenografted in Swiss albino mouse liquid tumor model assessed as increase in host lifespan at 10 mg/kg, ip qd for 9 days measured after 14 days; type: functional, Ehrlich; details: route intraperitoneal
[23] = Anticancer activity against […] xenografted in Swiss albino mouse liquid tumor model assessed as host survival at 5 mg/kg, ip qd for 9 days (reference value: 13.7 +/- 0.03 days); type: functional, Ehrlich; details: route intraperitoneal
[24] = Anticancer activity against […] xenografted in Swiss albino mouse liquid tumor model assessed as packed cell volume at 5 mg/kg, ip qd for 9 days measured after 14 days by trypan blue staining (reference value: 2.75 +/- 0.49 mm); type: functional, Ehrlich; details: route intraperitoneal; procedure, shortened: as §2
[25] = system: Mus musculus; experiment: Toxicity in human EAC cells xenografted Swiss albino mouse liquid tumor model assessed as change in neutrophil cell count at 5 mg/kg, ip qd for 9 days (reference value: 73 +/- 1.25 %); type: organism-based, Ehrlich; parameters: dose 5 mg/kg, route intraperitoneal; details: in vivo, 216 h
[26] = system: Mus musculus; experiment: Toxicity in human EAC cells xenografted Swiss albino mouse liquid tumor model assessed as change in lymphocyte cell count at 10 mg/kg, ip qd for 9 days (reference value: 23 +/- 0.567 %); type: organism-based, Ehrlich; parameters: dose 10 mg/kg, route intraperitoneal; details: in vivo, 216 h
[27] = Anticancer activity against […] xenografted in Swiss albino mouse liquid tumor model assessed as viable tumor cells per 10^7 cells at 10 mg/kg, ip qd for 9 days measured after 14 days by trypan blue staining (reference value: 6.39 +/- 0.51 10^7/mL); type: functional, Ehrlich; details: route intraperitoneal; procedure, shortened: as §2

SMILES	IC50 [1] [mg/L]	IC50 [2] [mg/L]	IC50 [3] [mg/L]	Activity [4] [%]	Activity [5] [mg]	Activity [6] [%]	Activity [7] [g]	Activity [8] [g]	Activity [9] [×10³ /mm3]	Activity [10] [×10³ /mm3]	Activity [11] [mL]	Activity [12] [%]	Activity [13] [%]	Activity [14] [%]	Activity [15] [mL]	Activity [16] [mg]	Activity [17] [million/mm3]	Activity [18] [million/mm3]	Activity [19] [×10⁷ /ml]	Activity [20] [mm]	other results
Cc1noc2c(C(c3ccccc3Cl)c3c(-c4ccccc4)c[n+]([O-])c4c(C)noc34)c(-c3ccccc3)c[n+]([O-])c12	79 (≈ 137 µM)	70.4 (≈ 122 µM)	72.1 (≈ 125 µM)																		
Cc1noc2c(C(c3ccccc3)c3c(-c4ccccc4)c[n+]([O-])c4c(C)noc34)c(-c3ccccc3)c[n+]([O-])c12	28.6 (≈ 52.9 µM)	26.6 (≈ 49.2 µM)	31.9 (≈ 59 µM)	19.7	8.08	31	7.7	10.41	13.92	18.48	4.5	2	39	1.6	7.61	9.3	3.88	3.02	4.05	0.94	MST [21]: 22.1 days; Activity [22]: 61.31%; MST [23]: 16.4 days; Activity [24]: 1.25 mm; Activity [25]: 54%; Activity [26]: 49%; Activity [27]: 3.27 ×10⁷ /ml
COc1ccccc1C(c1c(-c2ccccc2)c[n+]([O-])c2c(C)noc12)c1c(-c2ccccc2)c[n+]([O-])c2c(C)noc12	65.5 (≈ 115 µM)	51.8 (≈ 90.9 µM)	57.3 (≈ 101 µM)																		
Cc1noc2c(C(c3ccc(Cl)cc3)c3c(-c4ccccc4)c[n+]([O-])c4c(C)noc34)c(-c3ccccc3)c[n+]([O-])c12	70.7 (≈ 123 µM)	60.6 (≈ 105 µM)	74.3 (≈ 129 µM)																		
Cc1noc2c(C(c3ccccc3)c3c(-c4ccccc4O)c[n+]([O-])c4c(C)noc34)c(-c3ccccc3O)c[n+]([O-])c12	32.8 (≈ 57.3 µM)	36.3 (≈ 63.4 µM)	33.5 (≈ 58.6 µM)	8.02	5.96	26	8.89	11	18.8	19.9	8.29	2.3	51	1.9	10.69	7.02	3.3	2.72	5.21	1.69	MST [21]: 18 days; Activity [22]: 31.38%; MST [23]: 14.8 days; Activity [24]: 2.13 mm; Activity [25]: 65%; Activity [26]: 40%; Activity [27]: 4.07 ×10⁷ /ml

From ChEMBL document CHEMBL1949580, “Multi-component synthesis and in vitro and in vivo anticancer activity of novel arylmethylene bis-isoxazolo[4,5-b]pyridine-N-oxides” (Eur J Med Chem, 2012)
